The results in this text go back to ChEMBL document CHEMBL4665829, “Synthesis, Structure-Activity Relationship, and Antimalarial Efficacy of 6-Chloro-2-arylvinylquinolines” (J Med Chem, 2020).

The structures appear in SMILES notation.

The test system of this experiment is Plasmodium falciparum. Nature of the experiment: Antiplasmodial activity against chloroquine-resistant Plasmodium falciparum Dd2 infected in human erythrocytes assessed as reduction in microbial growth after 72 hrs by SYBR green I staining based fluorescence assay. It is filed as functional, organism-based. The conditions noted are these: Dd2, Erythrocyte. An outline of the steps:
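SYBR Green I assay: twofold serial dilutions on P. falciparum cultures at 1% parasitemia, 1% hematocrit, 37 °C, 5% CO₂, 72 h, max 0.1% DMSO. DMSO and CQ as growth and inhibition controls. Plates frozen at −80 °C, thawed, lysed in Tris/saponin/EDTA/Triton buffer with 0.01% SYBR Green I, 1 h dark at room temperature. Fluorescence read at 485 ex/530 em. EC50 by nonlinear dose–response fit.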
A word on the EC50: it is the midpoint of the concentration-response curve. Turning to `COc1ccc(/C=C/c2cc(NCCN(C)C)c3cc(F)ccc3n2)cc1OC`, the EC50 worked out at 41.1 nM.
On to `FC(F)(F)Oc1ccc(/C=C/c2cc(NCCCCN3CCOCC3)c3cc(Cl)ccc3n2)cc1`, for which the EC50 was 56.6 nM.
As to `Fc1ccc(/C=C/c2cc(NCCCN3CCOCC3)c3cc(Cl)ccc3n2)cc1`, the EC50 worked out at 40.8 nM.
On to `CN(C)CCCCNc1cc(/C=C/c2ccc([N+](=O)[O-])cc2)nc2ccc(Cl)cc12`, for which the concentration for a half-maximal effect (EC50) came to 52.5 nM.
As for `COc1ccc2nc(/C=C/c3cccs3)cc(NCCN(C)C)c2c1`, the concentration for a half-maximal effect (EC50) stood at 80 nM.
For `COc1ccc(/C=C/c2cc(NCCN(C)C)c3cc(F)ccc3n2)cc1`, the EC50 is 37.8 nM.
As for `CN(C)CCNc1cc(/C=C/c2ccccc2)nc2ccc(F)cc12`, the figure is 21 nM; as for `CN(C)CCNc1cc(/C=C/c2cccs2)nc2ccc(Cl)cc12`, 29.7 nM; as for `COc1ccc2nc(C)cc(NCCN(C)C)c2c1`, 5520 nM.
As for `COc1ccc(/C=C/c2cc(NCCN(C)C)c3cc(Cl)ccc3n2)cc1`, the figure is 34.8 nM.
As for `CN(C)CCNc1cc(/C=C/c2ccc([N+](=O)[O-])cc2)nc2ccc(Cl)cc12`, the EC50 amounted to 28.7 nM.
As for `Fc1cc(F)cc(/C=C/c2cc(NCCCCN3CCOCC3)c3cc(Cl)ccc3n2)c1`, the figure is 185 nM.
With `COc1ccc(/C=C/c2cc(NCCN(C)C)c3cc(Cl)ccc3n2)cc1OC`, the EC50 was found to be 38.9 nM.
For `CN(C)CCNc1cc(CCc2ccncc2)nc2ccc(Cl)cc12` the value was 259 nM; for `Clc1ccc2nc(/C=C/C=C/c3ccccc3)cc(NCCCCN3CCOCC3)c2c1`, 143 nM.
Take `CN(C)CCNc1cc(/C=C/c2ccco2)nc2ccc(Cl)cc12`: the concentration giving a half-maximal response (EC50) was determined as 37 nM.
As to `Fc1ccc(/C=C/c2cc(N3CCCC3)c3cc(Cl)ccc3n2)cc1`, the EC50 is 428 nM.
For `CN(C)CCNc1cc(/C=C/c2cccs2)nc2ccc(F)cc12` the value was 111 nM; for `COc1cc(/C=C/c2cc(NCCN(C)C)c3cc(Cl)ccc3n2)cc(OC)c1OC`, 44.4 nM; for `Clc1ccc2nc(/C=C/c3ccncc3)cc(NCCN3CCOCC3)c2c1`, 137 nM.
Turning to `Clc1ccc2nc(-c3ccccc3)cc(NCCCCN3CCOCC3)c2c1`, the EC50 turned out to be 423 nM.
Turning to `COc1ccc(/C=C/c2cc(NCCN(C)C)c3cc(OC)ccc3n2)cc1`, the EC50 was 43.6 nM.
Turning to `COc1cc(/C=C/c2cc(NCCN(C)C)c3cc(F)ccc3n2)cc(OC)c1OC`, the EC50 was determined as 38.6 nM.
With `CN(C)CCNc1cc(/C=C/c2ccc([N+](=O)[O-])cc2)nc2ccc(F)cc12`, the concentration for a half-maximal effect (EC50) was 30.9 nM.
For `Clc1ccc2nc(/C=C/c3ccncc3)cc(N3CCOCC3)c2c1` the value was 3590 nM; for `FC(F)(F)c1ccc(/C=C/c2cc(NCCCN3CCOCC3)c3cc(Cl)ccc3n2)cc1`, 84.8 nM; for `FC(F)(F)c1cccc(/C=C/c2cc(NCCCCN3CCOCC3)c3cc(Cl)ccc3n2)c1`, 33.9 nM.
`Fc1cc(/C=C/c2cc(NCCCCN3CCOCC3)c3cc(Cl)ccc3n2)cc(F)c1F`: the EC50 stood at 130 nM.
`COc1ccc2nc(/C=C/c3ccc([N+](=O)[O-])cc3)cc(NCCN(C)C)c2c1`: the EC50 was 28.6 nM.
With `CN(C)CCNc1cc(/C=C/c2ccc(F)cc2)nc2ccccc12`, the EC50 was determined as 25.5 nM.
Regarding `FC(F)(F)c1cc(/C=C/c2cc(NCCCCN3CCOCC3)c3cc(Cl)ccc3n2)cc(C(F)(F)F)c1`, the half-maximal effective concentration (EC50) was determined as 108 nM.
In the case of `CN(C)CCCCNc1cc(/C=C/c2ccc(F)cc2)nc2ccc(Cl)cc12`, the EC50 was 51.2 nM.
Turning to `Fc1ccc(/C=C/c2cc(NCCCCN3CCOCC3)c3cc(Cl)ccc3n2)nc1`, the EC50 was found to be 73.1 nM.
For `CN(C)CCNc1cc(/C=C/c2ccccc2)nc2ccccc12` the value was 80.7 nM.
For `CN(C)CCNc1cc(/C=C/c2cccnc2)nc2ccc(Cl)cc12` the value was 33.6 nM; for `FC(F)(F)c1ccccc1/C=C/c1cc(NCCCCN2CCOCC2)c2cc(Cl)ccc2n1`, 104 nM; for `CN1CCN(CCCCNc2cc(/C=C/c3ccccc3)nc3ccc(Cl)cc23)CC1`, 58.9 nM.
For `Fc1cnccc1/C=C/c1cc(NCCCCN2CCOCC2)c2cc(Cl)ccc2n1`, the EC50 amounted to 79.6 nM.
